The source made the active and inactive calls. The calls are words filed in the database; no cut-off is given here.
Experiments:
[1] = Tmax in Beagle dog at 3 mg/kg, po or 1 mg/kg, iv by LC-MS/MS analysis; assay type: ADME, organism-based, Canis lupus familiaris; conditions: in vivo
[2] = Metabolic stability in rat liver microsomes in presence of NADPH after 30 mins by LC-MS/MS analysis; assay type: ADME, Microsome; conditions: read-out: Stability
[3] = Metabolic stability in monkey liver microsomes in presence of NADPH after 30 mins by LC-MS/MS analysis; assay type: ADME, Macaca mulatta, Microsome; conditions: rhesus monkey, read-out: Stability
[4] = Metabolic stability in dog hepatocytes after 30 mins by LC-MS/MS analysis; assay type: ADME, cell-based, Canis lupus familiaris, Hepatocyte; conditions: read-out: Stability
Cytochrome P450 1A2 = target: T1, Cytochrome P450 1A2 (Homo sapiens, UniProt P05177); test: Inhibition of CYP1A2 (unknown origin); assay type: ADME
T1 sequence (P05177 whole entry): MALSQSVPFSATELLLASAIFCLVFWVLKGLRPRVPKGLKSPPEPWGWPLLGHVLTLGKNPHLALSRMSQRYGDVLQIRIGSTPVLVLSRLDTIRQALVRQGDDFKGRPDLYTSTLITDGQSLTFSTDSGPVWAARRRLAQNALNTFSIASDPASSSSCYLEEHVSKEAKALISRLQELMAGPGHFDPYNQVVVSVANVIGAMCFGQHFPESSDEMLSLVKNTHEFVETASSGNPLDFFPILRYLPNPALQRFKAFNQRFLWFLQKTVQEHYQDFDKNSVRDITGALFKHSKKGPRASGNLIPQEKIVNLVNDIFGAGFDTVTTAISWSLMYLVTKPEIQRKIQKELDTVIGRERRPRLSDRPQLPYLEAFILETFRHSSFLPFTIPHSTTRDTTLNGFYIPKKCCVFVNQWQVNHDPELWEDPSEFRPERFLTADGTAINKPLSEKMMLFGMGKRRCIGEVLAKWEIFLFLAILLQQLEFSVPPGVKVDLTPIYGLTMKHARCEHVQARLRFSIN

Cytochrome P450 2B6 = target: T2, Cytochrome P450 2B6 (Homo sapiens, UniProt P20813); test: Inhibition of CYP2B6 (unknown origin); assay type: ADME
T2 sequence (P20813 whole entry): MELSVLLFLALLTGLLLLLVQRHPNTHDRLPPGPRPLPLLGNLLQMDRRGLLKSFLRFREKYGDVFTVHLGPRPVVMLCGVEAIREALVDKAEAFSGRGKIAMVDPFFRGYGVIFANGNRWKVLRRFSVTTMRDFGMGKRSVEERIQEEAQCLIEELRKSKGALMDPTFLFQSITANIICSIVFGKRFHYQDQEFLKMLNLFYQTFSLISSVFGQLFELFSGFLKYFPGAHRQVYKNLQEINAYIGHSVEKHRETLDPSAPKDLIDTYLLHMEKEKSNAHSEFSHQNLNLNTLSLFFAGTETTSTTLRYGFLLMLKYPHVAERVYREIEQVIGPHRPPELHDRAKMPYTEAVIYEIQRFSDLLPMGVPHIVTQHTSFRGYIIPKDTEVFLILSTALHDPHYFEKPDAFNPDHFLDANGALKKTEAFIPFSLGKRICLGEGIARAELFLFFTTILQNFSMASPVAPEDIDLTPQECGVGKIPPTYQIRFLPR

Cytochrome P450 2C8 = target: T3, Cytochrome P450 2C8 (Homo sapiens, UniProt P10632); test: Inhibition of CYP2C8 (unknown origin); assay type: ADME
T3 sequence (P10632 whole entry): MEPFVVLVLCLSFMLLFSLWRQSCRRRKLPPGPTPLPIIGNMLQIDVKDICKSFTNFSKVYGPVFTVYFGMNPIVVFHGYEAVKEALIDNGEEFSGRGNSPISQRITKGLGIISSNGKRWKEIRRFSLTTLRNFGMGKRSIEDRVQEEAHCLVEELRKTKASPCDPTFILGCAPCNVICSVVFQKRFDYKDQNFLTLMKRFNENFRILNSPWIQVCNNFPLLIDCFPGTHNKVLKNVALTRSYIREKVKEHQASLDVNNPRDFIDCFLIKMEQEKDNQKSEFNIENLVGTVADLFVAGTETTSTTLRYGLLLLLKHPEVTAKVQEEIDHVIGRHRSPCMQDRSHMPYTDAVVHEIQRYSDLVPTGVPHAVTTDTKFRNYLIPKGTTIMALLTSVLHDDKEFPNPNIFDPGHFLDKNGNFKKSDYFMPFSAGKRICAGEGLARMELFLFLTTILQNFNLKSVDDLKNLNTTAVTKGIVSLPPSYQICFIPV

Cytochrome P450 2C19 = Cytochrome P450 2C19 (Homo sapiens, UniProt P33261); test: Inhibition of CYP2C19 (unknown origin); assay type: ADME
Cytochrome P450 2D6 = Cytochrome P450 2D6 (Homo sapiens, UniProt P10635); test: Inhibition of CYP2D6 in human liver microsomes using dextromethorphan as substrate after 12 mins in presence of NADPH by LC-MS/MS analysis; assay type: ADME
Rattus norvegicus [5] = test: In vivo inverse agonist activity at histamine 3 receptor in rat assessed as inhibition of RAMH-induced dipsogenia at 0.3 to 10 mg/kg, po measured after 3 days; assay type: functional, organism-based
In short: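 Male rats were dosed orally with 0.3, 0.5, 0.7, 1, 3 or 10 mg/kg (vehicle 1 mL/kg), then given (R)-α-methylhistamine 2.5 mg/kg s.c. Read-out was water intake (mL), reported as mean ± SEM.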

Rattus norvegicus [6] = test: Induction of wake promoting activity in orexin-B-saporin lesioned Wistar rat assessed as decrease in REM sleep time at 10 to 30 mg/kg, po dosed 15 mins before start of dark phase; assay type: functional, organism-based
In short: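 Rats carried epidural frontal-cortex EEG screws, nuchal EMG leads, and bilateral lateral hypothalamic orexin-B-saporin (490 ng/0.8 µl). After at least 3 weeks' recovery, they were dosed 15 min before lights-off in a crossover design with a 1-week washout. Wake, NREM and REM time was totalled over 3 h. DREM was scored as REM after ≥60 s wake. Dunnett's test was used.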

Rattus norvegicus [7] = test: Effect on striatal dopamine levels in Wistar rat at 100 mg/kg, po by microdialysis; assay type: ADME, organism-based; conditions: in vivo
Rattus norvegicus [8] = test: Effect on accumbal dopamine levels in Wistar rat at 100 mg/kg, po by microdialysis; assay type: ADME, organism-based; conditions: in vivo
[9] = Toxicity in dog assessed as effect on body temperature at 10 to 25 mg/kg, po; assay type: organism-based, Canis lupus familiaris; conditions: in vivo
In short: (§1)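 Male dogs received oral doses of 10, 18 and 25 mg/kg. Body weight, body temperature, blood pressure, heart rate and ECG were monitored.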

[10] = Toxicity in dog assessed as effect on heart rate at 10 to 25 mg/kg, po; assay type: organism-based, Canis lupus familiaris; conditions: in vivo; in short: as §1
[11] = Toxicity in Wistar rat assessed as effect on latency to fall at 30 to 100 mg/kg, po by rotarod test; assay type: organism-based; conditions: in vivo
In short: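 Motor coordination was assessed on the rotarod as latency to fall after oral doses of 30 and 100 mg/kg.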

CHO-K1 [12] = test: Induction of phospholipidosis in CHOK1 cells up to 300 uM incubated for 24 hrs by fluorescent-labeled phospholipid probe NBD-PE based fluorescence assay; assay type: cell-based, Cricetulus griseus; conditions: chinese hamster, cho-k1, 24 h
CHO-K1 [13] = test: Cytotoxicity in CHOK1 cells up to 300 uM incubated for 24 hrs by MTT assay; assay type: cell-based, Cricetulus griseus; conditions: chinese hamster, cho-k1, 24 h
[14] = Mutagenicity in Salmonella typhimurium TA1535 in presence of metabolic activation by Ames test; assay type: toxicity; conditions: salmonella enterica subsp. enterica serovar typhimurium
[15] = Mutagenicity in Salmonella typhimurium TA98 in presence of metabolic activation by Ames test; assay type: toxicity; conditions: salmonella enterica subsp. enterica serovar typhimurium

Sequence of Cytochrome P450 2C19 (P33261 whole entry): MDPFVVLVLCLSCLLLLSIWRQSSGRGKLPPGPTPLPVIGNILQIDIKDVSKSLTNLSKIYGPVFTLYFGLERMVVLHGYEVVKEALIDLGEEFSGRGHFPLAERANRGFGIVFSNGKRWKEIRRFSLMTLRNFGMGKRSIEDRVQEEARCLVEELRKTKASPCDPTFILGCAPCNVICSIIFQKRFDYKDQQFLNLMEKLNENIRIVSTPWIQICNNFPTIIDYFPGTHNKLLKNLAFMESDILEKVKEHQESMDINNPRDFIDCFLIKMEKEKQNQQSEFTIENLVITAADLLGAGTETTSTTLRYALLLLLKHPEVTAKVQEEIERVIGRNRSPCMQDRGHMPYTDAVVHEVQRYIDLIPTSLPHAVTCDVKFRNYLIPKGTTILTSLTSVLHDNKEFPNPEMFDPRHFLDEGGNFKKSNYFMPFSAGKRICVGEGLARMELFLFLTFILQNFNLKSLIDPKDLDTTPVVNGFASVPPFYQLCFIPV
Sequence of Cytochrome P450 2D6 (P10635 whole entry): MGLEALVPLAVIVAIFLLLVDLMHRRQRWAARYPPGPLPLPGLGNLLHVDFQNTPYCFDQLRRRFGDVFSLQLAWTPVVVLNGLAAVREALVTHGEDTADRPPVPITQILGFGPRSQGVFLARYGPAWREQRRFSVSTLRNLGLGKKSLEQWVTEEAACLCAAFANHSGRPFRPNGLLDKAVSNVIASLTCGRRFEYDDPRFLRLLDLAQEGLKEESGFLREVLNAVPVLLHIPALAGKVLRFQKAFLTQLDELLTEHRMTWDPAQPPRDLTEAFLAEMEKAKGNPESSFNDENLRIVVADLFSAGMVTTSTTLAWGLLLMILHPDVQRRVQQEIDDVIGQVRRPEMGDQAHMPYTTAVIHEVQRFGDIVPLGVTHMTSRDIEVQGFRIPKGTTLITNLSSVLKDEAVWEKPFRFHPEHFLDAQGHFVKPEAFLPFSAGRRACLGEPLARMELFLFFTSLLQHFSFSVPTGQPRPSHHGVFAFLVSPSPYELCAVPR

Cl.Cl.O=C(CN1CCOCC1)Nc1ccc(OC2CCN(C3CCC3)CC2)cc1
Tmax [1]: 15 to 60 min | remaining at 0.5 h [2]: 27% | remaining at 0.5 h [3]: 35% | remaining at 0.5 h [4]: 33% | IC50 (Cytochrome P450 1A2): > 45 µM | IC50 (Cytochrome P450 2B6): > 45 µM | IC50 (Cytochrome P450 2C8): > 45 µM | IC50 (Cytochrome P450 2C19): > 45 µM | IC50 (Cytochrome P450 2D6): > 45 µM | inhibition (Rattus norvegicus [5]): Active | Activity (Rattus norvegicus [6]): Active | Activity (Rattus norvegicus [7]): Non-Toxic | Activity (Rattus norvegicus [8]): Non-Toxic | Activity [9]: Non-Toxic | Activity [10]: Non-Toxic | Activity [11]: Non-Toxic | Activity (CHO-K1 [12]): Non-Toxic | Activity (CHO-K1 [13]): Non-Toxic | Activity [14]: Non-Toxic | Activity [15]: Non-Toxic
